Results reported in ChEMBL document CHEMBL2150969, “Design, synthesis and biological evaluation of nuclear receptor-degradation inducers” (Bioorg Med Chem, 2011).
Each block holds one compound with its values, some of them ahead of it. The source made the active and inactive calls. No cut-off for these calls is given here.

How the values were obtained:
[1] = target: Baculoviral IAP repeat-containing protein 2 (Homo sapiens) (UniProt Q13490); test: Induction of cIAP1-mediated ERalpha degradation in human MCF7 cells at 1 to 30 uM after 24 hrs by Western blot analysis; type: cell-based
Sequence of Baculoviral IAP repeat-containing protein 2 (Homo sapiens) (Q13490 whole entry): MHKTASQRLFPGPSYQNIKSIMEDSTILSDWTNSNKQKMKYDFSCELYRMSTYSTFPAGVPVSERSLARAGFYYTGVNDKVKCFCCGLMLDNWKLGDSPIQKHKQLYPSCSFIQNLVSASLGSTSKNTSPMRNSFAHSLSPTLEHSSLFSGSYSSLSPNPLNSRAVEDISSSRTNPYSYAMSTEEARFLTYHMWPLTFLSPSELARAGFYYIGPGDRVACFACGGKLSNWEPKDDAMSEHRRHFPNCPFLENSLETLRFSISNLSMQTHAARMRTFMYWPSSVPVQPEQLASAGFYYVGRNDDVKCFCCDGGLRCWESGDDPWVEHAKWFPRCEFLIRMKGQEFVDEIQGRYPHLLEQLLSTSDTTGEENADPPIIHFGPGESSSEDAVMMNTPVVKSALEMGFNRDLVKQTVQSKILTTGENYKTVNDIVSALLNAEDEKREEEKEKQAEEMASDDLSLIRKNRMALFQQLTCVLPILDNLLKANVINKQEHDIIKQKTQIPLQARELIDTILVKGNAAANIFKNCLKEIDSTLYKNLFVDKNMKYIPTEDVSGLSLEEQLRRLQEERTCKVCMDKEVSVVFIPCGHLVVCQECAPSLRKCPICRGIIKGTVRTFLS
Outline: (§1)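 MCF-7 cells were kept in D-MEM with 10% FBS and penicillin/streptomycin, with 2 nM E2 as physiological agonist, at 37 °C under 5% CO2. Cells (1×10^6) were treated, lysed in SDS buffer and protein was BCA-normalized. Lysates ran on 10-20% SDS-PAGE and PVDF, blocked with 5% skim milk, then probed with rabbit polyclonal anti-ERα (1:200) and β-actin. Detection used HRP secondaries and ECL.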

HT-1080 [2] = test: Induction of CRABP-2 degradation in human HT1080 cells at 10 uM after 24 hrs by Western blot analysis; type: functional, cell-based
Outline: (§2)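 HT-1080 cells were grown in RPMI 1640 with 10% heat-inactivated FBS at 37 °C under 5% CO2. Cells (1×10^6) were treated, then lysed in SDS buffer and protein was equalized by BCA. Lysates ran on 10-20% SDS-PAGE and went to PVDF, blocked with 5% skim milk/TBS-T. Blots were probed with anti-CRABP-II or anti-RARα plus β-actin, HRP secondaries, and ECL detection.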

[3] = target: Baculoviral IAP repeat-containing protein 2 (Homo sapiens) (UniProt Q13490); test: Induction of FLAG-tagged cIAP1 expressed in human HT1080 cells assessed as RARalpha degradation at 10 uM after 24 hrs by Western blot analysis; type: cell-based; settings: HT-1080; outline: as §2
[4] = target: Baculoviral IAP repeat-containing protein 2 (Homo sapiens) (UniProt Q13490); test: Induction of cIAP1-mediated AR degradation in human MCF7 cells at 30 uM after 24 hrs by Western blot analysis relative to control; type: cell-based
Outline: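 MCF-7 cells were grown in D-MEM with 10% FBS, penicillin/streptomycin and 10 nM DHT at 37 °C under 5% CO2. Cells (1×10^6) were treated, lysed in SDS buffer, and equal protein (by BCA) was run on 10-20% SDS-PAGE and transferred to PVDF. Blots were blocked in 5% skim milk/TBS-T, probed with mouse monoclonal anti-AR (1:200) and β-actin antibody, and read by ECL.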

[5] = target: Baculoviral IAP repeat-containing protein 2 (Homo sapiens) (UniProt Q13490); test: Induction of cIAP1-mediated ERalpha degradation in human MCF7 cells at 30 uM after 24 hrs by Western blot analysis; type: cell-based; outline: as §1
[6] = target: Baculoviral IAP repeat-containing protein 2 (Homo sapiens) (UniProt Q13490); test: Induction of FLAG-tagged cIAP1 expressed in human HT1080 cells assessed as RARalpha degradation at 30 uM after 24 hrs by Western blot analysis; type: cell-based; settings: HT-1080; outline: as §2
[7] = target: Baculoviral IAP repeat-containing protein 2 (Homo sapiens) (UniProt Q13490); test: Induction of FLAG-tagged cIAP1 expressed in human HT1080 cells assessed as RARalpha degradation at 10 uM after 6 hrs by Western blot analysis in presence of RAR antagonist LE540 added 30 mins prior to compound treatment; type: functional, cell-based; settings: HT-1080; outline: as §2
[8] = target: Baculoviral IAP repeat-containing protein 2 (Homo sapiens) (UniProt Q13490); test: Induction of FLAG-tagged cIAP1 expressed in human HT1080 cells assessed as RARalpha degradation at 10 uM after 6 hrs by Western blot analysis in presence of proteasome inhibitor MG132 added 30 mins prior to compound treatment; type: cell-based; settings: HT-1080; outline: as §2
[9] = target: Baculoviral IAP repeat-containing protein 2 (Homo sapiens) (UniProt Q13490); test: Induction of FLAG-tagged cIAP1 expressed in human HT1080 cells assessed as CRABP-2 degradation at 1 to 30 uM after 24 hrs by Western blot analysis; type: cell-based; settings: HT-1080; outline: as §2
[10] = target: Baculoviral IAP repeat-containing protein 2 (Homo sapiens) (UniProt Q13490); test: Induction of FLAG-tagged cIAP1 expressed in human HT1080 cells assessed as RARalpha degradation after 24 hrs by Western blot analysis; type: cell-based; settings: HT-1080; outline: as §2
HT-1080 [11] = test: Induction of RARalpha degradation in human HT1080 cells at 10 uM after 24 hrs by Western blot analysis; type: functional, cell-based; outline: as §2
MCF7 = test: Induction of ERalpha degradation in human MCF7 cells at 30 uM after 24 hrs by Western blot analysis; type: functional, cell-based; outline: as §1

Compound: CNC(=O)[C@H](CC(C)C)NC(=O)[C@@H](O)[C@H](N)Cc1ccccc1
- Activity [4]: Active
- Activity [5]: inactive
- Activity [6]: inactive

Compound: CC(C)C[C@H](NC(=O)[C@@H](O)[C@H](N)Cc1ccccc1)C(=O)NCCOCCOCCOCC(=O)NCCCOc1cc(/C=C/C(=O)c2cc(C(C)(C)C)cc(C(C)(C)C)c2)ccc1C(=O)O
- Activity [7]: inactive
- Activity [8]: inactive
- Activity [9]: inactive
- Activity [10]: Dose-dependent effect

Compound: CC(C)C[C@H](NC(=O)[C@@H](O)[C@H](N)Cc1ccccc1)C(=O)NCCOCCOCCOCC(=O)O[C@H]1CC[C@H]2[C@@H]3CC[C@H]4CC(=O)CC[C@]4(C)[C@H]3CC[C@]12C
- Activity [4]: Active

Compound: CC(C)C[C@H](NC(=O)CCCc1ccccc1)C(=O)NCCOCCOCCOCC(=O)NCCCOc1cc(/C=C/C(=O)c2cc(C(C)(C)C)cc(C(C)(C)C)c2)ccc1C(=O)O
- Activity (HT-1080 [11]): inactive

Compound: C[C@]12CC[C@@H]3c4ccc(O)cc4CC[C@H]3[C@@H]1CCC2=O
- Activity (MCF7): inactive

The next lines start with results.

- Activity [1]: inactive
Compound: CC(C)C[C@H](NC(=O)CCCc1ccccc1)C(=O)NCCOCCOCCNC(=O)CO/N=C1\CC[C@H]2[C@@H]3CCc4cc(O)ccc4[C@H]3CC[C@]12C

- Activity [3]: inactive
Compound: CC1=C(/C=C/C(C)=C/C=C/C(C)=C/C(=O)O)C(C)(C)CC/C1=N\OCC(=O)NCCOCCOCCOC(=O)[C@H](CC(C)C)NC(=O)[C@@H](O)[C@H](N)Cc1ccccc1
- Activity (HT-1080 [2]): Active

- Activity [5]: Active
Compound: CC(C)C[C@H](NC(=O)[C@@H](O)[C@H](N)Cc1ccccc1)C(=O)NCCOCCOCCNC(=O)CO/N=C1\CC[C@H]2[C@@H]3CCc4cc(O)ccc4[C@H]3CC[C@]12C
